In brackets after ≈: the same amount, converted by molar mass.
What was measured:
[1] = system: Staphylococcus epidermidis; assay: Antibacterial activity against methicillin-sensitive Staphylococcus epidermidis after 24 hrs by NCCLS method; assay type: functional
Summary of the method: (§1)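 Broth microdilution in Mueller-Hinton broth. Stocks at 1280 µg/mL in aqueous 10-20% DMSO, diluted to 128 µg/mL, then 2-fold serially to final 64 down to 0.125 µg/mL. Overnight MHB cultures diluted to 10^6~10^7 CFU/mL and added 1:1 to compound. Incubated 24 h at 37°C. MIC read from OD against MHB blank. Three parallels per concentration.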

Staphylococcus aureus [2] = assay: Antibacterial activity against methicillin-resistant Staphylococcus aureus after 24 hrs by NCCLS method; assay type: functional; summary of the method: as §1
Escherichia coli = assay: Antibacterial activity against Escherichia coli ATCC 11775 after 24 hrs by NCCLS method; assay type: functional; conditions: DSM 30083 = JCM 1649 = ATCC 11775, 24 h
Summary of the method: (§2)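 Broth microdilution in Mueller-Hinton broth. Stocks at 1280 µg/mL in aqueous 10-20% DMSO were diluted to 128 µg/mL, then serially 2-fold diluted giving final concentrations of 64 down to 0.125 µg/mL. Overnight MHB cultures were diluted to 10^6~10^7 CFU/mL, and 100 µL was added per well. Plates ran 24 h at 37°C. MIC was read from OD against an MHB blank, in triplicate.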

[3] = system: Staphylococcus epidermidis; assay: Antibacterial activity against methicillin-resistant Staphylococcus epidermidis after 24 hrs by NCCLS method; assay type: functional; summary of the method: as §1
Enterococcus faecium = assay: Antibacterial activity against Enterococcus faecium after 24 hrs by NCCLS method; assay type: functional; summary of the method: as §2
Enterococcus faecalis = assay: Antibacterial activity against Enterococcus faecalis after 24 hrs by NCCLS method; assay type: functional; summary of the method: as §2
Staphylococcus aureus [4] = assay: Antibacterial activity against methicillin-sensitive Staphylococcus aureus after 24 hrs by NCCLS method; assay type: functional; summary of the method: as §2
Pasteurella multocida = assay: Antibacterial activity against Pasteurella multocida after 24 hrs by NCCLS method; assay type: functional; summary of the method: as §2
Staphylococcus aureus [5] = assay: Antibacterial activity against methicillin-resistant Staphylococcus aureus infected in Kunming mouse assessed as mouse survival at 40 mg/kg, ig qd treated for 3 consecutive days and measured during compound treatment relative to control; assay type: functional; conditions: po
Summary of the method: (§3)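 Female Kunming mice, 22±2 g, made neutropenic with cyclophosphamide i.p., 150 mg/kg 4 days and 100 mg/kg 1 day before infection. Infected i.p. with 0.5 mL suspension of clinical MRSA isolate. Intragastric dosing at 20 or 40 mg/kg/d, starting 1 h post-infection, once daily for 3 consecutive days. Survival monitored.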

Staphylococcus aureus [6] = assay: Bactericidal activity against exponential phase of methicillin-resistant Staphylococcus aureus assessed as time required for complete bacterial killing at 8 times MIC by time kill kinetics assay; assay type: functional
Summary of the method: (§4)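 Exponential-phase S. aureus (4 h at 37°C, 120 rpm) diluted to ~2×10^7 CFU/mL in MHB and mixed 1:1 with MHB containing twice the desired compound concentration. Shaken at 37°C, 120 rpm. Samples at 1, 2, 3 and 4 h washed with PBS, diluted, spot-plated on MH agar, counted after ~18 h at 37°C as log10 CFU/mL. Triplicate, mean±s.d.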

Staphylococcus aureus [7] = assay: Bactericidal activity against exponential phase of methicillin-resistant Staphylococcus aureus after 1 to 4 hrs by time kill kinetics assay; assay type: functional, organism-based; summary of the method: as §4
Staphylococcus aureus [8] = assay: Antibacterial activity against methicillin-resistant Staphylococcus aureus clinical isolates infected in ip dosed mouse assessed as reduction in bacterial infection administered 1 hr after infection and measured after 7 days; assay type: functional
Summary of the method: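 Kunming mice, half male and half female, 19-23 g, 10 per group. Infected i.p. with 0.5 mL clinical MRSA isolate suspension (~10^7 CFU/mL). Single i.p. dose 1 h post-infection, five dose levels between 7.0 and 50.0 mg/kg depending on compound. Vehicle was DMSO:Tween-80:water 1:1:8, or water for valnemulin. ED50 by Probit analysis from survival after 7 days; 95% confidence ranges.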

Staphylococcus aureus [9] = assay: Bactericidal activity against exponential phase of methicillin-resistant Staphylococcus aureus assessed as time required for complete bacterial killing at 4 times MIC by time kill kinetics assay; assay type: functional; summary of the method: as §4
Staphylococcus aureus [10] = assay: Antibacterial activity against methicillin-resistant Staphylococcus aureus infected in Kunming mouse assessed as mouse survival at 20 mg/kg, ig qd treated for 3 consecutive days and measured up to 10 days relative to control; assay type: functional; conditions: po, 240 h; summary of the method: as §3
Staphylococcus aureus [11] = assay: Antibacterial activity against methicillin-resistant Staphylococcus aureus infected in Kunming mouse assessed as mouse survival at 40 mg/kg, ig qd treated for 3 consecutive days and measured at day 5 relative to control; assay type: functional; conditions: po, 120 h; summary of the method: as §3
Staphylococcus aureus [12] = assay: Antibacterial activity against methicillin-resistant Staphylococcus aureus infected in Kunming mouse assessed as mouse survival at 40 mg/kg, ig qd treated for 3 consecutive days and measured at day 6 relative to control; assay type: functional; conditions: po, 144 h; summary of the method: as §3

With `C=C[C@]1(C)C[C@@H](OC(=O)CSc2nc(NC(=O)CN3CCC(CO)CC3)c3cc[nH]c3n2)[C@]2(C)[C@H](C)CC[C@]3(CCC(=O)[C@H]32)[C@@H](C)[C@@H]1O` the MIC [1] was 0.125 µg/mL (≈ 0.183 µM), the MIC (Staphylococcus aureus [2]) was 0.25 µg/mL (≈ 0.367 µM) and the MIC (Escherichia coli) was greater than 64 µg/mL. The MIC [3] was 0.125 µg/mL (≈ 0.183 µM), the MIC (Enterococcus faecium) was 0.25 µg/mL (≈ 0.367 µM) and the MIC (Enterococcus faecalis) was 64 µg/mL (≈ 93.9 µM). For the same compound, the MIC (Staphylococcus aureus [4]) was 0.25 µg/mL (≈ 0.367 µM) and the MIC (Pasteurella multocida) was 64 µg/mL (≈ 93.9 µM).
For `C=C[C@]1(C)C[C@@H](OC(=O)CSc2nc(NC(=O)CN3CCNCC3)c3cc[nH]c3n2)[C@]2(C)[C@H](C)CC[C@]3(CCC(=O)[C@H]32)[C@@H](C)[C@@H]1O`, the MIC [1] was 1 µg/mL (≈ 1.53 µM), the MIC (Staphylococcus aureus [2]) was 4 µg/mL (≈ 6.13 µM) and the MIC (Escherichia coli) was greater than 64 µg/mL. For the same compound, the MIC [3] was 1 µg/mL (≈ 1.53 µM), the MIC (Enterococcus faecium) was 1 µg/mL (≈ 1.53 µM) and the MIC (Enterococcus faecalis) was 64 µg/mL (≈ 98 µM). For the same compound, the MIC (Staphylococcus aureus [4]) was 2 µg/mL (≈ 3.06 µM) and the MIC (Pasteurella multocida) was 32 µg/mL (≈ 49 µM).
Compound `C=C[C@]1(C)C[C@@H](OC(=O)CSc2nc(N)c3cc[nH]c3n2)[C@]2(C)[C@H](C)CC[C@]3(CCC(=O)[C@H]32)[C@@H](C)[C@@H]1O` has an MIC [1] of 1 µg/mL (≈ 1.9 µM), an MIC (Staphylococcus aureus [2]) of 1 µg/mL (≈ 1.9 µM) and an MIC (Escherichia coli) greater than 64 µg/mL. It also gave an MIC [3] of 2 µg/mL (≈ 3.8 µM), an MIC (Enterococcus faecium) of 1 µg/mL (≈ 1.9 µM) and an MIC (Enterococcus faecalis) of 64 µg/mL (≈ 122 µM). The MIC (Staphylococcus aureus [4]) was 1 µg/mL (≈ 1.9 µM) and the MIC (Pasteurella multocida) was 64 µg/mL (≈ 122 µM).
In the case of `C=C[C@]1(C)C[C@@H](OC(=O)CSc2nc(NC(=O)CN3CCN(c4ccccc4)CC3)c3cc[nH]c3n2)[C@]2(C)[C@H](C)CC[C@]3(CCC(=O)[C@H]32)[C@@H](C)[C@@H]1O`, the MIC [1] is reported as 0.5 µg/mL (≈ 0.686 µM), the MIC (Staphylococcus aureus [2]) is reported as 1 µg/mL (≈ 1.37 µM) and the MIC (Escherichia coli) is reported as greater than 64 µg/mL. The MIC [3] was 1 µg/mL (≈ 1.37 µM), the MIC (Enterococcus faecium) was 1 µg/mL (≈ 1.37 µM) and the MIC (Enterococcus faecalis) was 64 µg/mL (≈ 87.8 µM). The MIC (Staphylococcus aureus [4]) was 1 µg/mL (≈ 1.37 µM) and the MIC (Pasteurella multocida) was 64 µg/mL (≈ 87.8 µM).
In the case of `C=C[C@]1(C)C[C@@H](OC(=O)CSc2nc(NC(=O)CN3CCC(O)CC3)c3cc[nH]c3n2)[C@]2(C)[C@H](C)CC[C@]3(CCC(=O)[C@H]32)[C@@H](C)[C@@H]1O`, the MIC [1] is reported as 1 µg/mL (≈ 1.5 µM), the MIC (Staphylococcus aureus [2]) is reported as 2 µg/mL (≈ 2.99 µM) and the MIC [3] is reported as 1 µg/mL (≈ 1.5 µM).
For `C=C[C@]1(C)C[C@@H](OC(=O)CSc2nc(NC(=O)CN3CCC(N4CCCCC4)CC3)c3cc[nH]c3n2)[C@]2(C)[C@H](C)CC[C@]3(CCC(=O)[C@H]32)[C@@H](C)[C@@H]1O`, the MIC [1] was 0.25 µg/mL (≈ 0.34 µM), the MIC (Staphylococcus aureus [2]) was 0.5 µg/mL (≈ 0.68 µM) and the MIC (Escherichia coli) was 64 µg/mL (≈ 87.1 µM). It also gave an MIC [3] of 0.5 µg/mL (≈ 0.68 µM), an MIC (Enterococcus faecium) of 0.0625 µg/mL (≈ 0.085 µM) and an MIC (Enterococcus faecalis) of 64 µg/mL (≈ 87.1 µM). The MIC (Staphylococcus aureus [4]) was 0.5 µg/mL (≈ 0.68 µM) and the MIC (Pasteurella multocida) was 64 µg/mL (≈ 87.1 µM).
For `C=C[C@]1(C)C[C@@H](OC(=O)CSc2nc(NC(=O)CN3CCCC3)c3cc[nH]c3n2)[C@]2(C)[C@H](C)CC[C@]3(CCC(=O)[C@H]32)[C@@H](C)[C@@H]1O`, the survival at 40 mg/kg (Staphylococcus aureus [5]) was greater than 90%, the MIC [1] was 0.0625 µg/mL (≈ 0.098 µM) and the Time (Staphylococcus aureus [6]) was 2 h. The Activity (Staphylococcus aureus [7]) was “Dose-dependent effect”, the ED50 (Staphylococcus aureus [8]) was 16 mg/kg and the MIC (Staphylococcus aureus [2]) was 0.0625 µg/mL (≈ 0.098 µM). It also gave an MIC (Escherichia coli) of 32 µg/mL (≈ 50.2 µM), an MIC [3] of 0.0625 µg/mL (≈ 0.098 µM) and a Time (Staphylococcus aureus [9]) of 4 h. It also gave an MIC (Enterococcus faecium) of 0.0625 µg/mL (≈ 0.098 µM), a survival at 20 mg/kg (Staphylococcus aureus [10]) of 30% and an MIC (Enterococcus faecalis) of 64 µg/mL (≈ 100 µM). For the same compound, the MIC (Staphylococcus aureus [4]) was 0.0625 µg/mL (≈ 0.098 µM), the survival at 40 mg/kg (Staphylococcus aureus [11]) was 70% and the MIC (Pasteurella multocida) was 16 µg/mL (≈ 25.1 µM). The survival at 40 mg/kg (Staphylococcus aureus [12]) was 80%.
Work on `C=C[C@]1(C)C[C@@H](OC(=O)CSc2nc(NC(=O)CNC3CC3)c3cc[nH]c3n2)[C@]2(C)[C@H](C)CC[C@]3(CCC(=O)[C@H]32)[C@@H](C)[C@@H]1O` yielded an MIC [1] of 0.125 µg/mL (≈ 0.2 µM), an MIC (Staphylococcus aureus [2]) of 0.25 µg/mL (≈ 0.401 µM) and an MIC (Escherichia coli) greater than 64 µg/mL. For the same compound, the MIC [3] was 0.25 µg/mL (≈ 0.401 µM), the MIC (Enterococcus faecium) was 0.25 µg/mL (≈ 0.401 µM) and the MIC (Enterococcus faecalis) was 64 µg/mL (≈ 103 µM). It also gave an MIC (Staphylococcus aureus [4]) of 0.125 µg/mL (≈ 0.2 µM) and an MIC (Pasteurella multocida) of 32 µg/mL (≈ 51.3 µM).
`C=C[C@]1(C)C[C@@H](OC(=O)CSc2nc(NC(=O)CN3CCOCC3)c3cc[nH]c3n2)[C@]2(C)[C@H](C)CC[C@]3(CCC(=O)[C@H]32)[C@@H](C)[C@@H]1O` gave an MIC [1] of 0.25 µg/mL (≈ 0.382 µM), an MIC (Staphylococcus aureus [2]) of 0.25 µg/mL (≈ 0.382 µM) and an MIC (Escherichia coli) of 64 µg/mL (≈ 97.9 µM). For the same compound, the MIC [3] was 0.25 µg/mL (≈ 0.382 µM), the MIC (Enterococcus faecium) was 0.25 µg/mL (≈ 0.382 µM) and the MIC (Enterococcus faecalis) was 64 µg/mL (≈ 97.9 µM). It also gave an MIC (Staphylococcus aureus [4]) of 0.125 µg/mL (≈ 0.191 µM) and an MIC (Pasteurella multocida) of 32 µg/mL (≈ 48.9 µM).

Reference: ChEMBL document CHEMBL4325900, “Antibacterial activity evaluation of synthetic novel pleuromutilin derivatives in vitro and in experimental infection mice” (2019)
